Screens as filed in PubChem.
BaF3 tox – reduces parental Ba/F3 cell viability, JAK2V617F counter-screen. hit rate 1.1% among 220,000. CellTiter-Glo ATP luminescence. inhibition, % at 5.6 µM;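 active = inhibition above a per-campaign cutoff, the mean inhibition of all tested compounds plus 3 SD, cut at about 27% in these data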;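 also: 0% = DMSO wells and 100% = JAK Inhibitor I control wells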
bCat nuc transl – modulators of beta-catenin nuclear translocation | HeLa beta-catenin nuclear translocation, immunofluorescence imaging | nuclear translocation activity, % at 5 µM | hit rate 0.3% among 190,000 | AID 1665;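 active = nuclear translocation activity above 50% at 5 µM, with a well cell count of 50 or more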;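 also: per-cell ratio of nuclear to cytoplasmic median beta-catenin stain intensity; plate controls were DMSO negative control for no effect and GSK-3 inhibitor IX positive control for full effect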
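Technique: fluorescence imaging of beta-catenin antibody stain plus DAPI / Material: human HeLa cell line / Incubation: compound treatment 24 h, 37°C, 5% CO2 / Read-out basis: % activation of per-cell nuclear versus cytoplasmic median beta-catenin signal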
IEC-6 tox – counter-screen for KLF5 inhibitors: cytotoxicity in IEC-6 cells; hit rate 0.78% among 290,000; IEC-6 cytotoxicity, luminescence viability; AID 1825; inhibition, % at 5 µM; in the data active = inhibition above about 22%;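 also: 0% = plate median of test compound wells and 100% = cytotoxic reference compound wells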
MT stabilize HCS – microtubule stabilization, imaging screen; AID 2205; HeLa tubulin immunostaining HCS, 24 h; share of cells brighter than vehicle mean+2SD; % tubulin-high responders, % at 10 µM; hit rate 0.83% among 200,000;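 active = plate Z-score above 3 for both tubulin-high and condensed-nucleus cell shares, with cell loss under 80%, at 10 µM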;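 also: anti alpha tubulin signal scored within the nucleus-defined area of each cell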
Ba/F3 V617F tox – loss of viability in JAK2V617F-driven Ba/F3 cells; Ba/F3 EpoR-JAK2V617F viability, ATP luminescence; inhibition, % at 5.6 µM; hit rate 1.1% among 220,000; AID 1446;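 active = inhibition above the campaign mean plus 3 SD over all tested compounds, cut at about 24% in these data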;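 also: cytokine-independent growth of Ba/F3 cells driven by EpoR plus mutant JAK2; 0% = DMSO-treated cells and 100% = JAK inhibitor I control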
KLF5 inhibitor – suppresses KLF5 promoter-driven expression; DLD-1 KLF5 promoter-luciferase reporter, luminescence; inhibition, % at 5 µM; hit rate 0.23% among 290,000; AID 1700;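 active = inhibition above a per-plate limit of that plate's mean compound inhibition plus 3 SD, cut at about 60% in these data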;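 also: 0% = DMSO wells and 100% = LY294002 at 200 µM; higher means less KLF5 promoter-driven luciferase light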
* hit, by the source's call; . = no result shown. Shown are actives, neighbours in structure and some others; about 2.1% of the full set was active somewhere.

SMILES	BaF3 tox	bCat nuc transl	IEC-6 tox	MT stabilize HCS	Ba/F3 V617F tox	KLF5 inhibitor
O=C(Nc1ccc(N2CCCCCC2)cc1)c1ccccc1Cl	3	32	11	11*	9	-139
Cc1n(CC(=O)c2ccc(F)cc2)c2ccccc2[n+]1C	28*	-2	5	3	15	-19
CCC(=O)N1CCc2cc(S(=O)(=O)CCC(=O)Nc3ccc(CC)cc3)ccc21	93*	-1	-2	6	-1	-46
CCCCCOc1ccc(C(=O)NCC(=O)NCC(=O)OCC)cc1	-1	9	11	36*	-6	-4
C=CCNC(=S)NS(=O)(=O)c1cccs1	12	2	-2	2	-1	-15
Cc1ccc(S(=O)(=O)CC2CSc3nc4ccccc4n32)cc1 (centres undefined)	72*	1	10	1	58*	42
O=C(c1ccccc1)c1nn(-c2ccc(Cl)cc2)c(=O)cc1C(F)(F)F	30*	.	2	3	19	-39
Cn1nnnc1Sc1ncnc2scc(-c3ccccc3)c12	-6	2	14	11	-2	-11
CCC(=O)N(C(=O)CC)N1CCN(c2ccncc2S(=O)(=O)N2CCCCC2)CC1	.	.	-4	.	.	7
CCOC(=O)c1cc(C)sc1NC(=O)CSC1=NCCS1	.	.	1	.	.	-26
CC(=O)Nc1ccc(C(=O)OCC(=O)NCc2ccc(Cl)cc2)cc1	2	50*	7	32*	1	-15
CCOCc1nnc(NC(=O)C2CCN(C(=O)C3CC(=O)N(c4ccc(C)cc4)C3)CC2)s1 (centres undefined)	.	.	4	.	.	-9
CCc1ccc(S(=O)(=O)Nc2cc(SCC(=O)O)c(O)c3ccccc23)cc1	6	1	5	3	-2	-4
Cc1ccc(-c2nn(-c3ccccc3)cc2C(=O)N2CCN(c3ccccn3)CC2)cc1	7	-2	-1	5	1	-3
COc1ccc2c(c1)-c1c(ssc1=S)C(C)(C)N2C(=O)CSC1=NCCS1	-6	0	-9	2	-3	15
Cc1ccc(-c2cc(-c3ccc4c(c3)OCO4)c(C#N)c(N)n2)o1	3	2	-5	59*	1	-8
CCC(CNc1cc(OC)cc2cccnc12)NC1CCCCC1 (centres undefined)	27*	1	2	.	43*	-15
COCc1cc(=O)n2[nH]cc(-c3ccccc3)c2n1	.	.	3	.	.	-35
Cc1nc(NC2=NCN(CC3CCCO3)CN2)nc2ccccc12 (centres undefined)	34*	.	3	5	38*	-18
Cc1cccc(C(=O)N[C@H](C(=O)Nc2cc(S(=O)(=O)N3CCCCC3)ccc2C)C(C)C)c1	1	-3	-4	2	-3	11
CCOC(=O)C1=C(C)N(c2ccc(C)cc2)C(=O)/C1=C\c1ccc(O)c(OC)c1	29*	-1	1	.	-5	-2
C[n+]1ccc(/C=C/c2ccccc2O)c2ccccc21	71*	-1	-2	5	58*	6
COc1ccc(Cc2nnc(NC(=O)c3ccc(OC)c(OC)c3)s2)cc1	.	.	2	.	.	-13
CCOc1cc(-c2cc(-c3ccc(C)cc3)nc(N)c2C#N)ccc1O	7	69*	8	49*	2	16
COc1ccccc1Cn1[nH]nnc1=S	2	-5	-5	.	-2	-4
SMILES	BaF3 tox	bCat nuc transl	IEC-6 tox	MT stabilize HCS	Ba/F3 V617F tox	KLF5 inhibitor
CCCCn1nnc(NC(=S)NC(=O)c2ccc(-c3cccc(Cl)c3Cl)o2)n1	7	-1	-5	5	3	2
Cc1oncc1C(=O)Nc1ccc2ccccc2c1	.	.	11	.	.	-87
Cn1c(SC2=CS(=O)(=O)c3ccccc32)nc2ccccc21	65*	2	21	2	89*	-14
CCCN1CCC(NC(=O)Nc2cc(Cl)ccc2OC)CC1	90*	-5	5	3	1	3
C#CCn1cc(/C=N/Nc2nc3ccccc3[nH]2)c2ccccc21	4	1	31*	3	3	-37
COc1ccc(C2C(=O)c3ccccc3C2=O)c(OC)c1	-1	5	1	3	-2	-22
CCCCNC(=O)c1ccc(N2CCOCC2)c(NS(=O)(=O)c2ccc(OC)cc2)c1	6	-5	-1	2	-1	4
COc1cc(S(=O)(=O)Nc2cc(C)cc(C)c2)ccc1F	7	.	4	12*	1	-18
Clc1ccc(-c2cnc3n2CCCCC3)cc1	5	0	4	3	2	-25
O=C(Nc1ncc2c(n1)-c1ccccc1CC2)c1cccc(Cl)c1	6	.	16	44*	-2	-6
C=CCOc1ccc(C2NC(=S)NC(C)=C2C(=O)c2ccccc2)cc1OC (centres undefined)	-3	-2	3	4	-3	-16
C#CCn1c(=NC(=O)CSCC(=O)N2CCOCC2)sc2ccccc21	-2	-2	3	5	-3	-7
CC(=O)c1ccc(-n2cc(-c3ccc(C(C)(C)C)cc3)[n+]3c2SCCC3)cc1	62*	2	5	4	55*	-4
CCCC(=O)Nc1ccc2c(c1)nc1n2CCN(C2CCCCC2)C1	1	-1	0	2	14	-24
COc1ccc(NC(=O)c2nc3nccc(C)n3n2)cn1	5	11	-4	3	-1	-102
O=C(OCc1nnc(-c2ccc(Br)cc2)o1)c1ccco1	.	.	-6	.	.	-11
CCOc1ccc(NC(=S)Nc2ccc(OC(F)(F)F)cc2)cc1	51*	-2	-1	1	63*	7
COc1cccc(CNC(=O)CCS(=O)(=O)c2cc3c(cc2C)NC(=O)CO3)c1	.	.	1	.	.	-2
CCOc1ccc(-c2nc(N)ncc2Oc2cccc(OC)c2)c(O)c1	1	.	3	8.2*	-4	3
O=C(NCc1ccccn1)C(=O)NCc1ccccn1	54*	-1	-1	3	-3	-24
O=C(c1ccco1)N1N=C(c2ccc(Br)cc2)CC1(O)C(F)(F)F (centres undefined)	74*	-3	8	5	3	-15
COCCN(C(=O)COC(=O)c1oc2ccc(OC)cc2c1C)c1c(N)n(Cc2ccccc2)c(=O)[nH]c1=O	.	.	0	.	.	-24
CN(C)c1ccc(NC2=C(Cl)C(=O)c3ccccc3C2=O)cc1	7	-1	25*	3	4	-109
CCOC(=O)c1ccc(NC(=S)N(CCCN2CCN(CC)CC2)Cc2ccco2)cc1	3	-4	7	4	4	5
CCn1c2ccccc2c2cc(/C=N/NC(=O)c3ccncc3)ccc21	4	20	5	13*	0	1
Cc1nc2ncccn2c1-c1csc(Nc2ccc(N(C)C)cc2)n1	81*	36	22*	13	79*	33
